Measurements from ChEMBL document CHEMBL5360637, “Ravidomycin Analogs from Streptomyces sp. Exhibit Altered Antimicrobial and Cytotoxic Selectivity” (J Nat Prod, 2023).
≈ marks a conversion by molar mass, not a printed value.

Legend:
Staphylococcus aureus = experiment: Antibacterial activity against Staphylococcus aureus Newman assessed as bacterial growth inhibition incubated for 24 hrs by microtiter plate reader analysis; type: functional
Outline: (§1)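 Broth microdilution in Mueller-Hinton broth (P. aeruginosa PAO1 is the mexAB-oprM strain). Overnight cultures were diluted 1:1000 and 200 μL was added to wells holding 2 μL of compound in DMSO. Plates were incubated 24 h at room temperature under room fluorescent light, then OD600 was read. MIC was taken as the lowest concentration keeping OD600 from rising above 0.1.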

Pseudomonas aeruginosa = experiment: Antibacterial activity against Pseudomonas aeruginosa PAO1 assessed as bacterial growth inhibition incubated for 24 hrs by microtiter plate reader analysis; type: functional; outline: as §1
Candida albicans = experiment: Antifungal activity against Candida albicans SC5314 assessed as bacterial growth inhibition incubated for 24 hrs by microtiter plate reader analysis; type: functional
Outline: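 C. albicans was grown in RPMI 1640 with 165 mM MOPS, pH 7.0. Overnight culture was diluted 1:1000 and 200 μL was added to wells holding 2 μL of compound in DMSO. Plates were incubated 24 h at room temperature under room fluorescent light, then OD600 was read. MIC was the lowest concentration preventing OD600 from exceeding 0.1.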

HCC1806 = experiment: Cytotoxicity against human HCC1806 cells assessed as reduction in cell viability incubated for 72 hrs by Cell-titer glo assay; type: functional, cell-based; settings: HCC1806, 72 h
Outline: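 HCC1806 cells were grown in DMEM with 10% FBS, penicillin/streptomycin and 1% GlutaMax, were mycoplasma-tested and kept ≤4 weeks. Cells were seeded at 2500 per well and treated after 24 h, with six wells per dose, against a 0.1% DMSO vehicle. CellTiter-Glo 2.0 luminescence was read at 72 h. IC50 came from a log(inhibitor) vs normalized response least-squares fit of % viability relative to DMSO.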

Compound	MIC (Staphylococcus aureus)	MIC (Pseudomonas aeruginosa)	MIC (Candida albicans)	IC50 (HCC1806)
C=Cc1cc(OC)c2c(c1)c(=O)oc1c2cc(OC)c2c(O)ccc([C@@H]3O[C@H](C)[C@H](O)[C@H](NC)[C@H]3O)c21	0.049 µg/mL (≈ 0.0965 µM)	6.3 µg/mL (≈ 12.4 µM)	0.78 µg/mL (≈ 1.54 µM)	53 nM
COc1cc2c(oc(=O)c3cc([C@H](C)O)cc(OC)c32)c2c([C@@H]3O[C@H](C)[C@H](O)[C@H](N(C)C)[C@H]3O)ccc(O)c12	13 µg/mL (≈ 24.1 µM)	> 13 µg/mL	> 13 µg/mL	> 10000 nM
C=Cc1cc(OC)c2c(c1)c(=O)oc1c2cc(OC)c2c(O)ccc([C@@H]3O[C@H](C)[C@H](O)[C@H](N(C)C)[C@H]3O)c21	0.006 µg/mL (≈ 0.0115 µM)	3.1 µg/mL (≈ 5.94 µM)	0.78 µg/mL (≈ 1.5 µM)	81 nM
C=Cc1cc(OC)c2c(c1)c(=O)oc1c2cc(OC)c2c(O)ccc([C@@H]3O[C@H](C)[C@H](O)[C@H](N(C)C(=O)OC)[C@H]3O)c21	0.003 µg/mL (≈ 0.0053 µM)	50 µg/mL (≈ 88.4 µM)	6.3 µg/mL (≈ 11.1 µM)	550 nM
CCc1cc(OC)c2c(c1)c(=O)oc1c2cc(OC)c2c(O)ccc([C@@H]3O[C@H](C)[C@H](O)[C@H](N(C)C)[C@H]3O)c21	0.78 µg/mL (≈ 1.49 µM)	> 100 µg/mL	25 µg/mL (≈ 47.7 µM)	> 10000 nM
C=Cc1cc(O)c2c(c1)c(=O)oc1c2cc(OC)c2c(O)ccc([C@@H]3O[C@H](C)[C@H](O)[C@H](N(C)C)[C@H]3O)c21	0.39 µg/mL (≈ 0.768 µM)	> 13 µg/mL	13 µg/mL (≈ 25.6 µM)	> 10000 nM
C=Cc1cc(OC)c2c(c1)c(=O)oc1c2cc(OC)c2c(O)ccc([C@@H]3O[C@H](C)[C@H](O)[C@H](O)[C@H]3O)c21	0.006 µg/mL (≈ 0.0121 µM)	3.1 µg/mL (≈ 6.27 µM)	13 µg/mL (≈ 26.3 µM)	3600 nM
C=Cc1cc(OC)c2c(c1)c(=O)oc1c2cc(OC)c2c(O)ccc([C@@H]3O[C@H](C)[C@H](O)C[C@H]3O)c21	0.1 µg/mL (≈ 0.209 µM)	50 µg/mL (≈ 104 µM)	6.3 µg/mL (≈ 13.2 µM)	> 10000 nM
C=Cc1cc(OC)c2c(c1)c(=O)oc1c2cc(OC)c2c(O)ccc([C@@H]3O[C@H](C)[C@H](O)[C@H](NC(=O)OC)[C@H]3O)c21	0.012 µg/mL (≈ 0.0218 µM)	25 µg/mL (≈ 45.3 µM)	6.3 µg/mL (≈ 11.4 µM)	710 nM
COc1cc2c(oc(=O)c3cc(C)cc(OC)c32)c2c([C@@H]3O[C@H](C)[C@H](O)[C@H](N(C)C)[C@H]3O)ccc(O)c12	1.6 µg/mL (≈ 3.14 µM)	> 100 µg/mL	100 µg/mL (≈ 196 µM)	3600 nM
C=Cc1cc(OC)c2c(c1)c(=O)oc1c2cc(OC)c2c(O)ccc([C@@H]3O[C@H](C)[C@H](OC(C)=O)[C@H](N(C)C)[C@H]3O)c21	0.39 µg/mL (≈ 0.692 µM)	13 µg/mL (≈ 23.1 µM)	0.39 µg/mL (≈ 0.692 µM)	42 nM

The next lines start with results.

MIC (Staphylococcus aureus)	MIC (Pseudomonas aeruginosa)	MIC (Candida albicans)	Compound	IC50 (HCC1806)
0.003 µg/mL (≈ 0.00559 µM)	50 µg/mL (≈ 93.2 µM)	6.3 µg/mL (≈ 11.7 µM)	C=Cc1cc(OC)c2c(c1)c(=O)oc1c2cc(OC)c2c(O)ccc([C@@H]3O[C@H](C)[C@H](OC(C)=O)[C@H](O)[C@H]3O)c21	5100 nM
0.006 µg/mL (≈ 0.0112 µM)	> 100 µg/mL	6.3 µg/mL (≈ 11.7 µM)	C=Cc1cc(OC)c2c(c1)c(=O)oc1c2cc(OC)c2c(O)ccc([C@@H]3O[C@H](C)[C@H](O)[C@H](OC(C)=O)[C@H]3O)c21	370 nM
0.006 µg/mL (≈ 0.0109 µM)	50 µg/mL (≈ 91 µM)	13 µg/mL (≈ 23.7 µM)	C=Cc1cc(OC)c2c(c1)c(=O)oc1c2cc(OC)c2c(O)ccc([C@@H]3O[C@H](C)[C@H](O)[C@H](N(C)C(C)=O)[C@H]3O)c21	1700 nM
0.049 µg/mL (≈ 0.0913 µM)	> 100 µg/mL	> 25 µg/mL	C=Cc1cc(OC)c2c(c1)c(=O)oc1c2cc(OC)c2c(O)ccc([C@@H]3O[C@H](C)[C@H](O)[C@H](O)[C@H]3OC(C)=O)c21	870 nM
0.1 µg/mL (≈ 0.187 µM)	> 13 µg/mL	13 µg/mL (≈ 24.3 µM)	C=Cc1cc(OC)c2c(c1)c(=O)oc1c2cc(OC)c2c(O)ccc([C@@H]3O[C@H](C)[C@H](O)[C@H](NC(C)=O)[C@H]3O)c21	> 10000 nM
